Source: paper PMC4804196 (Journal of biomolecular screening, 2012)
Values belong to the compound of their own block, whether it stands above or below them.

Columns and labels:
human RXFP1 [1] = molecular target: T1, human RXFP1 (Homo sapiens, UniProt Q9HBX9); test: HTRF cAMP assay in HEK293-RXFP1 cells; type: cell-based
T1 sequence (Q9HBX9 1-757): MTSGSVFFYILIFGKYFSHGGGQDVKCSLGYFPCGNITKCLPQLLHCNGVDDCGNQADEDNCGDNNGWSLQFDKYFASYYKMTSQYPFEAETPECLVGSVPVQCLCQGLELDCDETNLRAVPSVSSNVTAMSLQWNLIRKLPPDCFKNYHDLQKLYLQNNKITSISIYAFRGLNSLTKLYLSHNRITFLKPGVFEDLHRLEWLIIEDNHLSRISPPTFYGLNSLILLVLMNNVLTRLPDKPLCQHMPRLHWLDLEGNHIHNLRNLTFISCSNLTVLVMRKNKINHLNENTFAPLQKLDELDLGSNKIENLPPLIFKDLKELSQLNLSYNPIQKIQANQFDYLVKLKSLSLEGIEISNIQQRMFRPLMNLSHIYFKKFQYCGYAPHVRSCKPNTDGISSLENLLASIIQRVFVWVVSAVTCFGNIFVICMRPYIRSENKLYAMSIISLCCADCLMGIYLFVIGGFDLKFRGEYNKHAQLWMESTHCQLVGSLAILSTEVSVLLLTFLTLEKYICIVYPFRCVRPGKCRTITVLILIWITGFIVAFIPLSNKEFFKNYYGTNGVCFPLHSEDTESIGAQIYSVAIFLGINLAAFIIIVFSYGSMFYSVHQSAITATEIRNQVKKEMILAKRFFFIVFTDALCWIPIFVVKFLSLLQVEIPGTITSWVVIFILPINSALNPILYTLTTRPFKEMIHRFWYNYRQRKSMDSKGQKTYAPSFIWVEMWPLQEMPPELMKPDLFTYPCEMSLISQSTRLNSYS

human RXFP1 [2] = molecular target: T1, human RXFP1; test: ELISA cAMP assay; type: cell-based; settings: 96-well; for efficacy: normalized to 57.5 μM forskolin as 100%
How it was run: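 HEK293T cells stably expressing human RXFP1 were grown in DMEM with 10% FBS, penicillin/streptomycin and 500 μg/mL geneticin. They were seeded at 16,000 cells/well and left overnight at 37 °C, 5% CO₂. PDE inhibitor Ro 20-1724 (417 μM addition solution in PBS+) was added, then test compound in DMSO, for 30 min at 37 °C. Cells were lysed and cAMP was quantified by ELISA. EC50 came from nonlinear regression of dose-response curves.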

[3] = molecular target: human relaxin family receptor 2 (RXFP2) (Homo sapiens, UniProt Q8WXD0); test: HTRF cAMP selectivity assay in HEK293-RXFP2 cells; type: cell-based; settings: HEK293-RXFP1 vs HEK293-RXFP2
[4] = molecular target: T2, vasopressin 1b receptor (V1b) (Homo sapiens, UniProt P47901); test: HTRF cAMP counter screen in HEK293-V1b cells; type: cell-based
T2 sequence (P47901 1-424): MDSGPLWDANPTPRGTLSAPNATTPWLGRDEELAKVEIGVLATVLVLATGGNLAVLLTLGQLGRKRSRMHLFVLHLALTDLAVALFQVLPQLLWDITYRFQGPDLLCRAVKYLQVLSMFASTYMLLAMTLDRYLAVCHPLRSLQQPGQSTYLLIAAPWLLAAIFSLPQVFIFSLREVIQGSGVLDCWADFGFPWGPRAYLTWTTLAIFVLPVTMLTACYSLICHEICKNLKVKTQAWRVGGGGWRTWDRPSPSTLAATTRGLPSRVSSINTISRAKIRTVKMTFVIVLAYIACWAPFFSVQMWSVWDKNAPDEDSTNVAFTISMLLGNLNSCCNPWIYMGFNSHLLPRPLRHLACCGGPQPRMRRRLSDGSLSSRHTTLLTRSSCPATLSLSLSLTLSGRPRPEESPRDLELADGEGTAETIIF

[5] = molecular target: human relaxin family receptor 1 (RXFP1) (human) (UniProt Q9HBX9)

Chain of human relaxin family receptor 2 (RXFP2) (Q8WXD0 whole entry): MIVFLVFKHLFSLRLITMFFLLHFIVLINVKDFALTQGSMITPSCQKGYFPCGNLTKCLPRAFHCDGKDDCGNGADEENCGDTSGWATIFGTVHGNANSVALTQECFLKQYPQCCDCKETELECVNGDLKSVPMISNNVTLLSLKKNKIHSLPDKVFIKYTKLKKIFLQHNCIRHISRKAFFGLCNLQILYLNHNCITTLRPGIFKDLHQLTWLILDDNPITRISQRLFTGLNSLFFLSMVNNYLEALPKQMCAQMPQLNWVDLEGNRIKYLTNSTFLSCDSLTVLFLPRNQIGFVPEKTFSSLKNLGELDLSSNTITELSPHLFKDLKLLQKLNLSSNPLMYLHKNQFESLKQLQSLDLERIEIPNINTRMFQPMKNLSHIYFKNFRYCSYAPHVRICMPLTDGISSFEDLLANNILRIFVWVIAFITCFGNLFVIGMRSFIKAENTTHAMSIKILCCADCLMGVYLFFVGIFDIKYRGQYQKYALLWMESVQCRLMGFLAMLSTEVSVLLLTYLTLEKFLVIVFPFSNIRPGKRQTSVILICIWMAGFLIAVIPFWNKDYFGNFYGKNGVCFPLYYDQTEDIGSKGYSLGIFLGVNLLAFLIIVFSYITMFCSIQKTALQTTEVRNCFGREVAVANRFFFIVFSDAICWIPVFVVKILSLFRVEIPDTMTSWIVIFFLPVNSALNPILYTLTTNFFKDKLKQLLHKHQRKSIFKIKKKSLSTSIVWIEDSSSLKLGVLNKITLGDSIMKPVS
Chain of Porcine relaxin (ligand) (P01348 25-182): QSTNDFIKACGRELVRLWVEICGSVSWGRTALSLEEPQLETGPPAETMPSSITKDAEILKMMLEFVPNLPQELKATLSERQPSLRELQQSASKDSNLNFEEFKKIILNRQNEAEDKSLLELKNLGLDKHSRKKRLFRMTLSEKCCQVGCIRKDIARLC

EC50 (human RXFP1 [2]): 2900 nM
efficacy (human RXFP1 [2]): 80%
Compound: O=C(Nc1ccccc1C(=O)Nc1ccccc1C(=O)NCc1ccco1)c1ccco1 [MLS000088899]

EC50 (human RXFP1 [2]): 6200 nM
efficacy (human RXFP1 [2]): 60%
Compound: O=C(Nc1cccc(C(F)(F)F)c1)c1ccccc1NC(=O)C1CCCCC1 [MLS000579461]

The remaining lines, values behind:

Compound: C=C[C@@]1(C)CC(=O)[C@]2(O)[C@@]3(C)[C@@H](O)CCC(C)(C)[C@@H]3[C@H](O)[C@H](OC(C)=O)[C@@]2(C)O1 [forskolin, reference compound]
EC50 (human RXFP1 [1]; EC50 (cAMP response), HEK293-RXFP1 cells, 384-well format): 164 nM
EC50 (human RXFP1 [1]; EC50 (cAMP response), HEK293-RXFP1 cells, 1,536-well format): 193 nM

Compound: relaxin
EC50 (human RXFP1 [1]; read-out: EC50 (cAMP response), HEK293-RXFP1 cells, 384-well format): 0.203 nM
EC50 (human RXFP1 [1]; read-out: EC50 (cAMP response), HEK293-RXFP1 cells, 1,536-well format): 0.494 nM
selectivity towards RXFP1 over RXFP2 [3]: > 30 fold
activity in HEK293-V1b counter screen [4]: no activity

Compound: Porcine relaxin (ligand)
EC50 of cAMP production (HTRF cAMP assay) in HEK293-RXFP1 cells, 384-well format [5]: 0.203 nM
